# High-throughput results from PubChem BioAssay.
# Shown are actives, neighbours in structure and some others; about 4.9% of the full set was active somewhere.
# STAT3 inh – inhibitors of IL-6 induced STAT3 signaling | AID 862 | hit rate 0.89% among 190,000 | inhibition, % at 5.5 µM | U3A cells, IL-6 STAT3-luciferase reporter, luminescence; host cell line lacks STAT1;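 active = inhibition above the mean inhibition across all screened compounds plus 3 SD, cut at about 44% in these data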;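 note: 0% = DMSO only wells and 100% = 100 µM nifuroxazide control wells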
# STAT1 act-1 – activators of IFN-gamma induced STAT1 signaling. NIH 3T3 STAT1-luciferase reporter, luminescence; 100% = IFN-gamma alone, no compound. activation (% of control), % at 5.5 µM. hit rate 2.6% among 200,000. AID 932;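 active = activation above the screen-wide mean activation plus 3 SD, cut at about 130% in these data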;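 note: raw ratio to IFN-gamma control signal so 100% means no change and 0% no light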
# STAT1 blocker – inhibitors of IFN-gamma induced STAT1 signaling; NIH 3T3 STAT1-luciferase reporter, luminescence; inhibition, % at 5.5 µM; hit rate 0.35% among 200,000; AID 920;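 active = inhibition above a set limit, the mean inhibition across all tested compounds plus 3 SD, cut at about 34% in these data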;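 note: 0% = IFN-gamma with DMSO and 100% = IFN-gamma with 300 µM nifuroxazide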
# APP 5'UTR act – activates APP 5'UTR luciferase reporter | SH-SY5Y APP 5'UTR luciferase reporter, luminescence; zero percent = DMSO vehicle wells | activation, % at 2 µM | hit rate 1% among 190,000;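 active = activation above a set limit, based on mean plus 3 SD of controls, cut at about 140% in these data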
# NF-kB expr up – compounds increasing NF-kB expression in human neuronal cells; NF-kB reporter expression; stronger effect = higher value; fold change at 12.5 µM; hit rate 1.6% among 190,000; AID 1239; in the data active = fold change above about 3.3
# STAT3 act-1 – STAT3 signaling activation. U3A cells, IL-6 STAT3-luciferase reporter, luminescence; 100% = signal with IL-6 EC80 alone. activation (% of control), % at 5.6 µM. hit rate 0.91% among 190,000;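 active = activation above the screen-wide mean of compound activation plus 3 SD, cut at about 130% in these data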;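 note: 0% = background luminescence of wells with medium and substrate only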
#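 Material: STAT1-lacking human U3A cells, STAT3 luciferase reporter | Benchmarks: IL-6-only wells as 100% reference | Probe or stimulus: IL-6 (33 ng/mL) | Timing: Compound 1 h, then IL-6 6 h at 37 °C | Detection: Luminescence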
# STAT3 act-2 – confirmation of STAT3 signaling activators | shares compounds with STAT3 act-1 | U3A STAT3-luciferase reporter, IL-6 potentiation, luminescence; U3A cells lack STAT1; 100 means same as IL-6 alone | hit rate 64% among 1,200 | potentiation (% of control), % at 5.7 µM | AID 1267;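 active = percent activation of the STAT3 luciferase reporter above a set limit taken from the earlier primary screen, cut at about 130% in these data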;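 note: 0% = background signal of medium plus substrate and 100% = median of IL-6 with DMSO wells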
# NFkB act STAT3ct – activates NF-kappaB, counter-screen to STAT3 activators; shares compounds with STAT3 act-1; human cells, NF-kappaB reporter activation; activation (% of control), % at 5.7 µM; hit rate 11% among 1,200; AID 1309; in the data active = activation above about 120%;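 note: reporter induced by TNF-alpha stimulation; 100% = median of stimulated DMSO wells and 0% = no signal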
# STAT1 act-2 – counter-screen for STAT3 activators: STAT1 activation; activation (% of control), % at 5.7 µM; AID 1318; hit rate 13% among 1,200; shares compounds with STAT3 act-1; NIH 3T3 STAT1-luciferase reporter, IFN-gamma, luminescence;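 active = activation above the solvent-only control well mean plus 3 SD, set per screening run, cut at about 120% in these data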;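 note: 100% = IFN-gamma with DMSO median signal so 100% means no change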
# * marks the source's active call; other numbers are inactive results; nt = no result given.
SMILES,STAT3 inh,STAT1 act-1,STAT1 blocker,APP 5'UTR act,NF-kB expr up,STAT3 act-1,STAT3 act-2,NFkB act STAT3ct,STAT1 act-2
Cc1[nH]c2ccccc2c1C1(O)C(=O)N(Cc2ccc3c(c2)OCO3)c2ccccc21 (configuration not stated),-41,87,14,15,3.3*,137*,134*,105,105
Cc1ccc(CN2CCN(Cc3cn[nH]c3C3CCCCC3)CC2CCO)cc1 (configuration not stated),-3,103,-5,6,0.88,107,nt,nt,nt
Cn1c(-c2ccc3c(c2)OCO3)cnc1NCc1ccccc1,5,111,-13,7,1.1,103,nt,nt,nt
CCOC(=O)c1ccccc1NC(=O)Cn1c(-c2nonc2N)nc2ccccc21,-36,98,2,-93,2.6,136*,105,129*,111
Cc1ncc(CO)c(/C=N/NC(=O)c2cc3c(s2)CCCC3)c1O,8,93,4,-27,1.1,97,nt,nt,nt
Cc1cc(N/N=C/c2c[nH]c3ccccc23)c2ccccc2n1,-53,96,5,-3,1.1,148*,141*,100,88
c1ccc2c(c1)CCCN2Cc1nnc2n1CCCCC2,-45,103,-3,23,1.4,140*,120,100,98
O=c1c2c(nc3nc(NCc4cccc5ccccc45)[nH]n13)CCC2,5,108,-8,-16,1.1,103,nt,nt,nt
Cc1ccccc1-c1cc2c(nn1)-c1ccccc1C2=O,-53,88,13,17,0.96,145*,141*,101,96
Cc1ccc(C)c(NC(=O)Cn2cnc3c(oc4ccccc43)c2=O)c1,-10,103,-6,-8,1.1,109,nt,nt,nt
O=C1CC(Nc2ccc3ccccc3c2)C(=O)N1Cc1ccccc1 (configuration not stated),-36,104,-5,-8,0.91,138*,135*,104,103
CN(C)c1ccc(C(=O)n2nnc3ccccc32)cc1,8,88,18,-6,2,94,nt,nt,nt
O=C(NC(=S)Nc1ccccc1N1CCCC1)c1ccc(F)cc1,-39,91,8,-5,1.1,145*,149*,104,91
CSc1ccccc1C(=O)Nc1ccc2c(c1)OCCO2,0,104,-4,12,1.4,98,nt,nt,nt
Cc1ccc(S(=O)(=O)N2CCC(C(=O)NNC(=O)c3ccncc3)CC2)cc1,10,95,4,14,1,96,nt,nt,nt
CCOc1cc(C2Nc3ccccc3C(=O)N2c2ccccc2)c(Br)cc1OCC(=O)O (configuration not stated),-2,108,-9,29,1.2,106,nt,nt,nt
Nc1nc(SCC(=O)NCc2ccccc2)[nH]c(=O)c1NC(=O)c1ccccc1F,-2,106,-6,7,1.1,99,nt,nt,nt
N#C/C(=C/c1ccccc1)C(=O)NCc1ccccc1,-3,100,0,0,1,102,nt,nt,nt
CCOC1OC(=O)C(Cl)=C1Nc1cc(C)ccc1C (configuration not stated),3,103,-6,2,1.6,103,nt,nt,nt
O=C1c2ccccc2C(=O)N1OCc1cccc(Cl)c1,16,101,-1,4,1.1,91,nt,nt,nt
CCC(=O)Nc1ccc2c(c1)C(=O)N(C)C2=O,10,99,1,15,1.1,90,nt,nt,nt
O=C1c2ccccc2C(=O)N1CCC1=CCCCC1,-41,121,-23,22,1.3,141*,121,122*,132*
O=S(=O)(Nc1ccc2cn[nH]c2c1)c1ccc(Cl)s1,-49,100,0,14,1.1,138*,122,97,95
O=C(Nc1nc2ccc(S(=O)(=O)N3CCOCC3)cc2s1)c1cccs1,1,102,-4,6,2,103,nt,nt,nt
CCn1c(N2CCN(CC(=O)c3c[nH]c4ccccc34)CC2)nc2c1c(=O)[nH]c(=O)n2C,-47,93,8,9,1,142*,137*,110,98
